Cav32 inh = human Cav3.2 channel inhibition, primary screen; Cav3.2-expressing cells, Fluo-4 calcium fluorescence FDSS; stronger effect = lower value; B-score at 10 µM; hit rate 4% among 100,000;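 active = single-dose well whose peak fluorescence ratio is a statistical outlier from its plate by either plate-standardised score or position-corrected B-score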
PLK1 inh = PLK1 (human) kinase inhibition; recombinant PLK1 kinase, TR-FRET peptide phosphorylation; hit rate 0.53% among 97,000; inhibition, % at 10 µM; P53350;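 active = inhibition of 50% or more in the single-concentration screen; inactive = inhibition below 50%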;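 note: 0% = DMSO max control and 100% = H-89 dihydrochloride min control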
EphB4 antag = EphB4-ephrin-B2 interaction antagonism. P54760. EphB4 LBD / TNYL-RAW-Alexa532 peptide, fluorescence polarization. inhibition, % at 7 µM. hit rate 0.15% among 97,000;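 active = inhibition above the screen-wide mean inhibition plus 3 SD, cut at about 15% in these data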;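 note: 0% = DMSO wells and 100% = excess unlabeled TNYL-RAW peptide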
PLK1 PBD inh = blocks phosphopeptide binding to human Plk1 polo box domain; Plk1 PBD phosphopeptide binding, fluorescence polarization; AID 693; inhibition, %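 (tested at about 20 µM)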; P53350; hit rate 0.13% among 97,000; in the data active = inhibition above about 34%, passing the limit was not always enough
HIV Rev-RRE inh = disrupts HIV-1 Rev binding to RRE RNA; hit rate 0.79% among 97,000; Rev peptide-RRE RNA binding, FRET; inhibition, % at 8 µM; AID 704; P05866;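 active = inhibition above the screen-wide mean plus 3 SD, cut at about 35% in these data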;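 note: 0% = median DMSO wells and 100% = median Neomycin B control wells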
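System: Cy5-labelled duplex RRE RNA binding fluorescein-labelled HIV Rev peptide; Signal: fluorescein-to-Cy5 FRET, 480 nm excitation; Also added: labelled Rev peptide; Compound: one concentration, 8 µM nominal; Buffer or medium: HEPES pH 7.5 salt buffer with EDTA; Read-out: % inhibition of FRET ratio versus controls; Schedule: 5 min preincubation and 15 min binding, 25 °C.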
FAK blocker = FAK (human) kinase inhibition | inhibition, %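 (tested at 7 µM)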 | hit rate 0.84% among 97,000 | AID 727 | biochemical FAK kinase activity assay | Q05397; in the data active = inhibition above about 19%;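 note: 0% = DMSO and 100% = reference compound high control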
Target sequence (Q05397 whole entry, looked up): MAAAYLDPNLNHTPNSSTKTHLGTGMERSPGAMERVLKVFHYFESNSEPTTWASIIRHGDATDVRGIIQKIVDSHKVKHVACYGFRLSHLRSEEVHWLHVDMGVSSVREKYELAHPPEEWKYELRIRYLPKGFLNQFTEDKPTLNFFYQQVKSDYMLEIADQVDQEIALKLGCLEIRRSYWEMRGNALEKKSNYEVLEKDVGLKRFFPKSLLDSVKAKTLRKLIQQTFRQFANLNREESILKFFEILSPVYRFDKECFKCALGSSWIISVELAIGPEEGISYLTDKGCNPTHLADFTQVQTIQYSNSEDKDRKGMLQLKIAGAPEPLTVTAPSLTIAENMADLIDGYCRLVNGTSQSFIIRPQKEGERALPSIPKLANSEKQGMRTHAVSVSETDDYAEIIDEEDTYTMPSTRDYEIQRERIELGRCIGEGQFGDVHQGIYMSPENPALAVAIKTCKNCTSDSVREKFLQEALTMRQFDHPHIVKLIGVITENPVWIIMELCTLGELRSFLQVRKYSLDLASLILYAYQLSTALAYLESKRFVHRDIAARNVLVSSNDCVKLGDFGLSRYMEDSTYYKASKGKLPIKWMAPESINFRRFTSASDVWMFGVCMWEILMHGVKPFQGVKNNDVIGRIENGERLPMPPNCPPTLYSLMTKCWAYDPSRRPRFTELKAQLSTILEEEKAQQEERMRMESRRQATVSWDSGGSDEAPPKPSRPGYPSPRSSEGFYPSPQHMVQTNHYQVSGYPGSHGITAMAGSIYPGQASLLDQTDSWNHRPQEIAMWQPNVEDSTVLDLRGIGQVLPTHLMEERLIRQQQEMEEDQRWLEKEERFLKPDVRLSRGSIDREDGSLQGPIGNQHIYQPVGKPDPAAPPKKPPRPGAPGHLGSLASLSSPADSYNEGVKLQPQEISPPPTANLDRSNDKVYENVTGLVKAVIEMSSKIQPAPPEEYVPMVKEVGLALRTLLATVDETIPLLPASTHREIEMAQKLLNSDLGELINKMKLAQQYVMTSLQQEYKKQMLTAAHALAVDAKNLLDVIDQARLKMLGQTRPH
An asterisk follows results filed as active; x = no result shown; [ ] = remark or other dose. Most compounds without a hit are left out; they make up all but 5.3% or so of the library.

SMILES	Cav32 inh	PLK1 inh	EphB4 antag	PLK1 PBD inh	HIV Rev-RRE inh	FAK blocker
COC(=O)C(C)N(C(=O)c1ccc(C(=O)c2ccccc2)cc1)c1c(C)cccc1C (centres undefined)	-4.5*	-3	-3	5	7	2
COc1cccc(CNc2cnc3ccccc3c2)c1O	-4.5*	-11	-6	3	4	0
FC(F)(F)c1cccc(Cn2nnnc2-c2cccc(C(F)(F)F)c2)c1	-2.8	-9	7	-21	22	3
O=C(/C=C/c1ccccc1)N/C(=C/c1ccccc1)C(=O)N1CCCCC1	-5.6*	-17	1	-1	2	3
COC(=O)C1=C(CN2CCCc3ccccc32)NC(=O)NC1c1ccc(F)cc1 (centres undefined)	-3.9*	x	x	x	x	x
Cc1ccc(-c2noc(CSc3nnc(Cc4cccs4)n3-c3ccccc3)n2)cc1	-7.6*	-9	-7	21	-1	-11
Oc1ccc(C(=S)N2CCCCC2)cc1Cl	0.53	-10	2	-9	5	0
Cc1ccc(CNC(=O)CSc2nc(N3CCCCC3)nc(N3CCCCC3)n2)cc1	-3.8	-18	3	8	5	4
CNC(=O)Cn1nc(-c2ccc(C)c(S(=O)(=O)N(C)C)c2)c2ccccc2c1=O	-0.32	-8	2	24	0	-2
O=C(Nc1ccn(-c2ccccc2)n1)c1ccc(S(=O)(=O)N2CCCCCC2)cc1	-1.9*	-8	0	8	5	-12
COC(=O)/C=C1\S/C(=N/NC(=O)c2ccccc2)NC1=O	0.25	8	-3	-18	5	0
COc1ccccc1CNC(=O)C(=O)NCC1OCCN1S(=O)(=O)c1ccc2c(c1)OCCO2 (centres undefined)	0.47	x	x	x	x	x
CCOC(=O)CNC1CC(=O)N(c2cccc(Cl)c2)C1=O (centres undefined)	-0.43	-9	-4	-14	9	-3
N#CC1=C(N)SC(N)=C(C#N)C1c1cccc(O)c1	0.03	19	5	-56	74*	4
O=C(Nc1cc(C(F)(F)F)cc(C(F)(F)F)c1)c1ccc(Cn2cc(C(F)(F)F)ccc2=O)cc1	-6.7*	-3	1	4	13	4
CC(C)(C)n1nnnc1C(c1cccc(C#N)c1)N1CCC(Cc2ccccc2)CC1 (centres undefined)	-4.8*	-4	0	8	-1	2
O=C1N[C@@H](Cc2ccccc2)C(=O)N2[C@@H]1C[C@@]1(Br)c3ccccc3N(S(=O)(=O)c3ccccc3)[C@@H]21	-1.3	x	x	x	x	x
Cc1cc(C)c2c3c(cn2n1)c(=O)n(C)c(=O)n3C	0.016	-9	5	9	7	1
C=CCSc1nc(C)c2cc(C)cc(C)c2n1	-0.32	10	-2	-5	13	1
COc1cccc(C(c2nnnn2Cc2ccccc2)N2CCN(C(=O)c3ccco3)CC2)c1OC (centres undefined)	-0.21	-11	1	15	7	-1
COc1ccc(CN(C(=O)CSc2nnc(-c3ccccc3F)o2)c2ccc(F)cc2)cc1	-4.8*	7	-3	-5	1	3
Cc1cc(NC(=O)CSc2nc3ccc(Cl)cc3[nH]2)no1	-0.91	50*	1	10	1	1
Cc1ccc(NC(=O)Cc2ncc(C(F)(F)F)cc2Cl)cc1Cl	-4.8*	-6	-1	16	-2	1
CCN(CC)c1ccc(/C=c2\sc3nnc(-c4ccccc4Cl)n3c2=O)cc1	-4.7*	-26	-6	-239	134*[fluorescence artefact?]	0
CSc1nsc(SC)c1C(=O)N1CCN(S(=O)(=O)c2ccc(C)cc2)C1C(C)C (centres undefined)	-5.1*	-16	-4	3	10	-2
SMILES	Cav32 inh	PLK1 inh	EphB4 antag	PLK1 PBD inh	HIV Rev-RRE inh	FAK blocker
CC(NC(=O)CCCN1C(=O)c2ccccc2C1=O)c1ccc2c(c1)CCCC2 (centres undefined)	-4.2*	-5	0	-2	1	0
C=CCSC1=C(C#N)C(c2ccccc2)CC(=O)N1 (centres undefined)	0.5	-11	8	-8	8	2
CC1(C)C(=O)Nc2ccccc2N1C(=O)COC(=O)C1CCCCC1	-5.6*	-28	2	2	6	2
CN1/C(=C/C=C(/C#N)C(N)=O)C(C)(C)c2ccccc21	-0.63	-9	2	13	47*	9
COc1ccc(CN2CCn3ncc(C(=O)Nc4cccc(C)c4)c3C2=O)cc1	-5.5*	-7	5	4	3	-2
CC(C)(C)c1ccc(C(=O)CSc2n[nH]c(=O)[nH]c2=O)cc1	0.043	-11	-3	-13	4	1
OCCCc1nc2n(n1)C(c1ccccc1Cl)C=C(c1cccs1)N2 (centres undefined)	-1.5	-11	-5	-4	92*[fluorescence artefact?]	0
Cc1cc2cc(CNS(=O)(=O)c3ccc4ccccc4c3)ccc2n1C	-4.7	-11	3	17	5	-3
CCN(CC)C(=O)CSc1nnc(CNc2ccc(F)cc2)o1	0.4	-12	6	-9	5	0
COc1cccc2sc(Nc3nnc(-c4cccs4)o3)nc12	-5.6*	-5	-7	6	7	-5
COC(=O)c1c(NS(=O)(=O)Cc2ccccc2)sc2c1CCCC2	-4.2	-6	1	9	-7	-3
Cc1ccccc1-c1nc(CN2CCC(C(=O)NCCC3=CCCCC3)CC2)c(C)o1	-7.1*	-11	1	2	5	-1
CCCCn1c(CN2CCN(c3cccc(Cl)c3)CC2)nc2c1c(=O)n(C)c(=O)n2C	-6.9*	2	-1	-7	9	0
O=c1c2ccccc2c(-c2ccccc2)nn1Cc1ccc(Cl)cc1	0.66	-11	0	6	13	0
COc1ccc2nc(Nc3nc(CSc4nc5ccccc5s4)cc(=O)[nH]3)nc(C)c2c1	-1.4	x	x	x	x	x
Oc1ccc(CNCC2COc3ccccc3O2)cc1 (centres undefined)	0.15	-10	1	-42	6	2
O=C(NCc1ccc(Cl)cc1)c1ccc(-c2ccccc2C(F)(F)F)o1	-0.12	x	x	x	x	x
CCn1nc(C)c(/C=C2\CCCC3=C2OC(N)=C(C#N)C3c2c(C)nn(CC)c2C)c1C (centres undefined)	-1.5	-6	-7	-16	47*	-2
CCc1nc(SCC(=O)N2CCC(C)CC2)c2c(=O)n(C)c(=O)n(C)c2n1	0.95	68*	1	2	1	2
